Laboratory results as given in ChEMBL document CHEMBL1122788, “Quantitative relationships between alpha-adrenergic activity and binding affinity of alpha-adrenoceptor agonists and antagonists” (J Med Chem, 1984).

Legend:
Oryctolagus cuniculus = organism: Oryctolagus cuniculus; experiment: Index of alpha1/alpha2 adrenoceptor antagonist selectivity at pre and postsynaptic sites in vitro.; type: functional
[1] = molecular target: Adrenergic receptor alpha-2 (Homo sapiens) (UniProt P08913+P18825+P18089); conditions: Oryctolagus cuniculus
[2] = molecular target: T1, Adrenergic receptor alpha-1 (Rattus norvegicus, UniProt P15823+P23944+P43140); experiment: Antagonist activity against phenylephrine-induced alpha1- adrenoceptor mediated vasoconstriction in pithed normotensive rats.; type: functional
T1 sequence (P15823 whole entry): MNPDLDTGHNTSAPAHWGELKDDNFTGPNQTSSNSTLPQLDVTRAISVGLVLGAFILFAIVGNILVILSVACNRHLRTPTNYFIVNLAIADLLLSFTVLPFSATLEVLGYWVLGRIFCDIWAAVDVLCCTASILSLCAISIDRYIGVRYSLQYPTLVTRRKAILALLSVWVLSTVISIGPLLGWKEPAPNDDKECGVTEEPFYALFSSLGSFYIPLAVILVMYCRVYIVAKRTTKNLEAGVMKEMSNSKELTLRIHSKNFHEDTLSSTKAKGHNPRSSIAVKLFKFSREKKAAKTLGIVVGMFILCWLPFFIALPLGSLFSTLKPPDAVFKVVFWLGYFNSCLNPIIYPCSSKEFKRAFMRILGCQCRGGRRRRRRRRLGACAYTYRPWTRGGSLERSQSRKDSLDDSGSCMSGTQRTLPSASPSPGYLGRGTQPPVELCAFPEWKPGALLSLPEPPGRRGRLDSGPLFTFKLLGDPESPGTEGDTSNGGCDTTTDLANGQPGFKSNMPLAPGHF
T1 sequence (P23944 whole entry): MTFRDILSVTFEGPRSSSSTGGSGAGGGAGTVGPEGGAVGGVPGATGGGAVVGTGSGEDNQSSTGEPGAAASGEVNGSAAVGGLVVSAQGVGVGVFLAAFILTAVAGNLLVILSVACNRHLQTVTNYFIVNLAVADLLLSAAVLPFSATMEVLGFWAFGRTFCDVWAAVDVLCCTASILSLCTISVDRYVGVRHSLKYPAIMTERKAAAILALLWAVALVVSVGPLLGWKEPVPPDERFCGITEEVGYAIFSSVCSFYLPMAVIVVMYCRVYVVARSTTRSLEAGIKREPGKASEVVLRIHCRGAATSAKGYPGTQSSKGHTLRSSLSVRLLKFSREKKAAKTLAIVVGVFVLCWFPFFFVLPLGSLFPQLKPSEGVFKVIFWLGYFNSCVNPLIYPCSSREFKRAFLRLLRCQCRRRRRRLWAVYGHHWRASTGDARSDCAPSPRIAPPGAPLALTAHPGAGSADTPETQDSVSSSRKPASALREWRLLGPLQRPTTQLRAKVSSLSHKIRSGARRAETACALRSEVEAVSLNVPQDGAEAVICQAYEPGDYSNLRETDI
T1 sequence (P43140 whole entry): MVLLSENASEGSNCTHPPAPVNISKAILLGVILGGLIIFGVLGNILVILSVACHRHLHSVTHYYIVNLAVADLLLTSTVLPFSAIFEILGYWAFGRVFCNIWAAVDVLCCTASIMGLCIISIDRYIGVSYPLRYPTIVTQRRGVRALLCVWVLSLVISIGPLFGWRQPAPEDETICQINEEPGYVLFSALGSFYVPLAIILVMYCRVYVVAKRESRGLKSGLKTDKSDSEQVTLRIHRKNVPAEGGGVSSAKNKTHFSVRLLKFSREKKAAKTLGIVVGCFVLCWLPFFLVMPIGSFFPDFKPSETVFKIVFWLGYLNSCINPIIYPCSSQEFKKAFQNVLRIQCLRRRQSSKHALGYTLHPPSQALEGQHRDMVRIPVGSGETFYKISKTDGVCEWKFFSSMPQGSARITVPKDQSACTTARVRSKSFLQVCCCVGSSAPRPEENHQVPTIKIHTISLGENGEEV

[3] = molecular target: T1, Adrenergic receptor alpha-1; experiment: (§1) Inhibition of specific [3H]-prazosin binding (0.2 nM) to rat brain membranes alpha-1 adrenergic receptor; type: cell membranes, Membrane
In short: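 Brain membranes were prepared from male Wistar rats (200–250 g, cerebellum removed) in ice-cold 50 mmol/L Tris-HCl, pH 7.7, with two 50000g spins, and used at 1 mg/mL protein (Lowry). […] Bound label was collected by vacuum filtration and counted. IC50 came from log probit analysis.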

[4] = molecular target: T1, Adrenergic receptor alpha-1; experiment: as §1; type: cell membranes, Membrane; remark: listed apart in the source
In short: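 Whole rat brain (minus cerebellum) from male Wistar rats (200–250 g), homogenized in ice-cold 50 mM Tris-HCl pH 7.7 and washed twice at 50000g. Bound ligand was collected by filtration and counted. IC50 was derived by log-probit analysis.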

[5] = molecular target: T1, Adrenergic receptor alpha-1; experiment: In vivo antagonist activity against (-)-phenylephrine-induced alpha-1 adrenergic receptor mediated vasoconstriction in pithed normotensive rats.; type: functional, organism-based

pC30 [1]	pA2 [2]	IC50 [3] [nM]	SMILES	Selectivity index (Oryctolagus cuniculus)	IC50 [4] [nM]	pA2 [5]
5.89	6.09	205	C=CCN1Cc2ccccc2-c2ccccc2C1 [AZAPETINE]	1.08	–	–
–	–	–	CN1C[C@H](C(=O)N[C@]2(C)O[C@@]3(O)[C@@H]4CCCN4C(=O)[C@H](Cc4ccccc4)N3C2=O)C[C@@H]2c3cccc4[nH]cc(c34)C[C@H]21 [DIHYDROERGOTAMINE]	–	27	6.68
